Experimental data reported in ChEMBL document CHEMBL3593197, “Development of novel DIF-1 derivatives that selectively suppress innate immune responses” (Bioorg Med Chem, 2015).
Activity calls are given as the source filed them. The rule behind the calls is not given here.

Legend:
[1] = system: Drosophila; experiment: Immunosuppressive activity in Drosophila S2 cells expressing att-luc reporter gene assessed as inhibition of peptidoglycan-induced attacin production pre-treated for 1.5 hrs before peptidoglycan stimulation for 8 hrs by luciferase reporter gene assay; assay type: functional
How it was run: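 S2 cells stably carrying an attacin-promoter luciferase reporter were pre-treated with a concentration series of compound for 1.5 h. They were then stimulated with 100 ng/mL peptidoglycan. After 8 h, cells were lysed and luciferase luminescence was read. IC50 is the concentration lowering signal to 50% of the peptidoglycan-only control. Mean ± SD of four independent experiments.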

[2] = Cytotoxicity against Drosophila S2 assessed as reduction in cell proliferation by WST8 assay; details: Drosophila S2 cells
How it was run: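 S2 cells exposed to a concentration series of compound for 24 h; proliferation read by colorimetric WST-8 conversion. CC50 is the concentration reducing proliferation to 50% of DMSO control. Mean ± SD of four independent experiments.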

[3] = system: Drosophila; experiment: Selectivity index, ratio of CC50 for Drosophila S2 by WST8 assay to IC50 for immunosuppressive activity in Drosophila S2 cells expressing att-luc reporter gene assessed as inhibition of attacin production; assay type: functional
How it was run: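 The ratio is CC50 divided by IC50. CC50 comes from 24 h WST-8 proliferation of S2 cells, relative to DMSO. IC50 comes from 8 h luciferase signal in peptidoglycan-stimulated (100 ng/mL) S2 att-luc reporter cells pre-treated 1.5 h. Both were derived from concentration series.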

[4] = system: Jurkat; experiment: Immunosuppressive activity in human Jurkat cells assessed as inhibition of ConA-induced IL2 production at 5 uM pre-treated for 30 mins before ConA stimulation for 12 hrs by immunoassay; assay type: functional, cell-based
How it was run: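 ConA was added to a final 25 µg/mL and cells were incubated a further 12 h. Secreted IL-2 in the culture medium was quantified by anti-human IL-2 sandwich immunoassay, in duplicate wells. Mean ± SD of three independent experiments.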

[5] = system: Jurkat; experiment: Cytotoxicity against human Jurkat cells assessed as reduction in cell viability at 5 uM by MTT assay; assay type: cell-based
How it was run: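 Jurkat cells pre-incubated 30 min with 5 µM compound or 0.1% DMSO vehicle, then incubated under the same conditions as the IL-2 assay (ConA added, 12 h). Viable cells were measured by MTT assay as percent of control. Mean ± SD of three independent experiments.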

Row | Structure (SMILES) | IC50 [1] [µM] | CC50 [2] [µM] | Ratio CC50/IC50 [3] | inhibition [1] | inhibition [4] | Activity [5]
1 | CCCCCC(=O)c1c(OC)c(Cl)c(OC)c(Cl)c1OC | 18.9 | 148 | 7.8 |  |  | 
2 | CCCC(=O)c1c(O)c(Cl)c(O)c(Cl)c1O | 21.5 | > 100 | >4.7 |  |  | 
3 | CCCC(=O)c1c(OC)c(Cl)c(OC)c(Cl)c1OC | 20.8 | 144 | 6.9 |  |  | 
4 | CCCCC(=O)c1c(OC)c(Cl)c(OC)c(Cl)c1OC | 23.5 | 149 | 6.3 |  |  | 
5 | CCCCCCc1c(O)c(Cl)c(OC)c(Cl)c1O | 58.6 | > 100 | >1.7 |  |  | 
6 | CCCCCCCC(=O)c1c(OC)c(Cl)c(OC)c(Cl)c1OC | 15.3 | 51.4 | 3.4 |  |  | 
7 | CCCCCCC(=O)c1c(OC)c(Cl)c(OC)c(Cl)c1OC | 16.8 | 140 | 8.3 |  | Active | Non-toxic

Now from value to compound, other results behind:

Row | IC50 [1] [µM] | Structure (SMILES) | CC50 [2] [µM] | Ratio CC50/IC50 [3] | inhibition [1] | inhibition [4] | Activity [5]
8 | 6.5 | CCCCCCCCC(=O)c1c(O)c(Cl)c(O)c(Cl)c1O | 82.8 | 12.7 |  |  | 
9 | 4.6 | CCCCCC(=O)c1c(O)c(Cl)c(OC)c(Cl)c1O | 22.5 | 4.9 | Dose-dependent effect |  | 
10 | 3.8 | CCCCCC(=O)c1c(O)c(Cl)c(C)c(Cl)c1O | 13.8 | 3.6 |  |  | 
11 | 9.9 | CCCCCC(=O)c1c(O)c(Cl)c(O)c(Cl)c1O | 102 | 10.3 |  |  | 
12 | 3.7 | CCCCCC(=O)c1c(O)c(Br)c(OC)c(Br)c1O | 12.9 | 3.5 |  |  | 
13 | 3.7 | CCCCCCCC(=O)c1c(O)c(Cl)c(O)c(Cl)c1O | 88.5 | 23.9 |  | Active | Non-toxic
14 | 4.6 | CCCCCC(=O)c1c(O)cc(OC)c(Cl)c1O | 8.7 | 1.9 |  |  | 
